# Measurements published in ChEMBL document CHEMBL4715736, “Identification of anticancer agents based on the thieno[2,3-b]pyridine and 1H-pyrazole molecular scaffolds” (2016).
# Tests used:
# Format in all cases: functional
# Conditions in all cases: read-out: Activity
# SW-620 = experiment: Growth inhibition of human SW-620 cells assessed as cell growth at 0.01 uM incubated for 48 hrs by sulforhodamine B assay relative to control
# CAKI-1 [1] = experiment: Growth inhibition of human CAKI-1 cells assessed as cell growth at 0.01 uM incubated for 48 hrs by sulforhodamine B assay relative to control
# Procedure, shortened: (§1)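 NCI Developmental Therapeutics Program NCI60 panel. Compounds that were active in the 10 µM one-dose screen went on to dose–response testing. Growth at each concentration is expressed relative to untreated control (100%). GI50 (concentration giving 50% of maximal inhibition of proliferation) and TGI (concentration giving total growth inhibition) were derived from the curves.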
# UO-31 = experiment: Growth inhibition of human UO-31 cells assessed as cell growth at 0.1 uM incubated for 48 hrs by sulforhodamine B assay relative to control
# MDA-MB-231 [2] = experiment: Growth inhibition of human MDA-MB-231 cells assessed as cell growth at 0.1 uM incubated for 48 hrs by sulforhodamine B assay relative to control
# MDA-MB-468 = experiment: Growth inhibition of human MDA-MB-468 cells assessed as cell growth at 0.1 uM incubated for 48 hrs by sulforhodamine B assay relative to control
# CCRF-CEM = experiment: Growth inhibition of human CCRF-CEM cells assessed as cell growth at 10 uM incubated for 48 hrs by sulforhodamine B assay relative to control; procedure, shortened: as §1
# K562 = experiment: Growth inhibition of human K562 cells assessed as cell growth at 10 uM incubated for 48 hrs by sulforhodamine B assay relative to control
# Procedure, shortened: (§2)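 Submitted to the NCI Developmental Therapeutics Program for the NCI60 human tumour cell line panel. First screen at a single 10 µM concentration. Read-out is growth relative to untreated control cells set at 100%.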
# A549 = experiment: Growth inhibition of human A549/ATCC cells assessed as cell growth at 10 uM incubated for 48 hrs by sulforhodamine B assay relative to control; procedure, shortened: as §1
# HOP-62 = experiment: Growth inhibition of human HOP-62 cells assessed as cell growth at 10 uM incubated for 48 hrs by sulforhodamine B assay relative to control; procedure, shortened: as §2
# HOP-92 = experiment: Growth inhibition of human HOP-92 cells assessed as cell growth at 10 uM incubated for 48 hrs by sulforhodamine B assay relative to control; procedure, shortened: as §2
# NCI-H23 = experiment: Growth inhibition of human NCI-H23 cells assessed as cell growth at 10 uM incubated for 48 hrs by sulforhodamine B assay relative to control; procedure, shortened: as §2
# COLO 205 = experiment: Growth inhibition of human COLO 205 cells assessed as cell growth at 10 uM incubated for 48 hrs by sulforhodamine B assay relative to control; procedure, shortened: as §1
# HCT-15 = experiment: Growth inhibition of human HCT-15 cells assessed as cell growth at 10 uM incubated for 48 hrs by sulforhodamine B assay relative to control; procedure, shortened: as §2
# SF-268 = experiment: Growth inhibition of human SF-268 cells assessed as cell growth at 10 uM incubated for 48 hrs by sulforhodamine B assay relative to control
# Procedure, shortened: (§3)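 Run by the NCI Developmental Therapeutics Program as part of its 60-line human tumour panel. Each compound tested at a single 10 µM dose. Growth expressed as % relative to untreated control cells (100%).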
# SNB-19 = experiment: Growth inhibition of human SNB-19 cells assessed as cell growth at 10 uM incubated for 48 hrs by sulforhodamine B assay relative to control; procedure, shortened: as §3
# SNB-75 = experiment: Growth inhibition of human SNB-75 cells assessed as cell growth at 10 uM incubated for 48 hrs by sulforhodamine B assay relative to control; procedure, shortened: as §3
# U-251 = experiment: Growth inhibition of human U-251 cells assessed as cell growth at 10 uM incubated for 48 hrs by sulforhodamine B assay relative to control; procedure, shortened: as §3
# M14 = experiment: Growth inhibition of human M14 cells assessed as cell growth at 10 uM incubated for 48 hrs by sulforhodamine B assay relative to control; procedure, shortened: as §2
# UACC-257 = experiment: Growth inhibition of human UACC-257 cells assessed as cell growth at 10 uM incubated for 48 hrs by sulforhodamine B assay relative to control; procedure, shortened: as §3
# UACC-62 = experiment: Growth inhibition of human UACC-62 cells assessed as cell growth at 10 uM incubated for 48 hrs by sulforhodamine B assay relative to control; procedure, shortened: as §3
# IGROV-1 = experiment: Growth inhibition of human IGROV-1 cells assessed as cell growth at 10 uM incubated for 48 hrs by sulforhodamine B assay relative to control; procedure, shortened: as §2
# OVCAR-8 = experiment: Growth inhibition of human OVCAR-8 cells assessed as cell growth at 10 uM incubated for 48 hrs by sulforhodamine B assay relative to control; procedure, shortened: as §3
# A498 = experiment: Growth inhibition of human A498 cells assessed as cell growth at 10 uM incubated for 48 hrs by sulforhodamine B assay relative to control; procedure, shortened: as §1
# CAKI-1 [3] = experiment: Growth inhibition of human CAKI-1 cells assessed as cell growth at 10 uM incubated for 48 hrs by sulforhodamine B assay relative to control; procedure, shortened: as §1
# MDA-MB-231 [4] = experiment: Growth inhibition of human MDA-MB-231 cells assessed as cell growth at 10 uM incubated for 48 hrs by sulforhodamine B assay relative to control; procedure, shortened: as §2
# MOLT-4 = experiment: Growth inhibition of human MOLT-4 cells assessed as cell growth at 100 uM incubated for 48 hrs by sulforhodamine B assay relative to control
# OVCAR-3 = experiment: Growth inhibition of human OVCAR-3 cells assessed as cell growth at 100 uM incubated for 48 hrs by sulforhodamine B assay relative to control
# NCI/ADR-RES = experiment: Growth inhibition of human NCI/ADR-RES cells assessed as cell growth at 100 uM incubated for 48 hrs by sulforhodamine B assay relative to control
# NCI-H522 [5] = experiment: Growth inhibition of human NCI-H522 cells assessed as cell growth at 10 uM incubated for 48 hrs by sulforhodamine B assay relative to control; procedure, shortened: as §2
# HT-29 = experiment: Growth inhibition of human HT-29 cells assessed as cell growth at 10 uM incubated for 48 hrs by sulforhodamine B assay relative to control; procedure, shortened: as §2
# SK-MEL-2 = experiment: Growth inhibition of human SK-MEL-2 cells assessed as cell growth at 10 uM incubated for 48 hrs by sulforhodamine B assay relative to control; procedure, shortened: as §3
# SK-OV-3 = experiment: Growth inhibition of human SK-OV-3 cells assessed as cell growth at 10 uM incubated for 48 hrs by sulforhodamine B assay relative to control; procedure, shortened: as §3
# TK-10 = experiment: Growth inhibition of human TK-10 cells assessed as cell growth at 10 uM incubated for 48 hrs by sulforhodamine B assay relative to control; procedure, shortened: as §3
# BT-549 = experiment: Growth inhibition of human BT-549 cells assessed as cell growth at 10 uM incubated for 48 hrs by sulforhodamine B assay relative to control
# Procedure, shortened: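 NCI Developmental Therapeutics Program NCI60 human tumour cell line panel, one-dose primary screen with every compound at 10 µM. Growth is expressed as % of untreated control cells (100%).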
# NCI-H522 [6] = experiment: Growth inhibition of human NCI-H522 cells assessed as cell growth at 100 uM incubated for 48 hrs by sulforhodamine B assay relative to control
structure (smiles),measurement,setting,value
CCc1cccc(C)c1NC(=O)c1sc2nc3c(cc2c1N)C(=O)CCC3,growth at 0.01 µM,SW-620,97%
same,growth at 0.01 µM,CAKI-1 [1],89%
same,growth at 0.1 µM,UO-31,82%
same,growth at 0.1 µM,MDA-MB-231 [2],100%
same,growth at 0.1 µM,MDA-MB-468,91%
same,growth at 10 µM,CCRF-CEM,1%
same,growth at 10 µM,K562,2%
same,growth at 10 µM,A549,22.9%
same,growth at 10 µM,HOP-62,23.3%
same,growth at 10 µM,HOP-92,30%
same,growth at 10 µM,NCI-H23,32%
same,growth at 10 µM,COLO 205,-58%
same,growth at 10 µM,HCT-15,16%
same,growth at 10 µM,SF-268,38%
same,growth at 10 µM,SNB-19,42%
same,growth at 10 µM,SNB-75,-2.83%
same,growth at 10 µM,U-251,2.81%
same,growth at 10 µM,M14,7%
same,growth at 10 µM,UACC-257,49%
same,growth at 10 µM,UACC-62,29%
same,growth at 10 µM,IGROV-1,30%
same,growth at 10 µM,OVCAR-8,20%
same,growth at 10 µM,A498,-13%
same,growth at 10 µM,CAKI-1 [3],38%
same,growth at 10 µM,MDA-MB-231 [4],14%
same,growth at 100 µM,MOLT-4,-9%
same,growth at 100 µM,OVCAR-3,-50%
same,growth at 100 µM,NCI/ADR-RES,1%
CCc1ccccc1NC(=O)c1sc2nc3c(cc2c1N)C(=O)CCC3,growth at 0.01 µM,SW-620,96%
same,growth at 0.01 µM,CAKI-1 [1],89%
same,growth at 0.1 µM,UO-31,85%
same,growth at 0.1 µM,MDA-MB-231 [2],90%
same,growth at 0.1 µM,MDA-MB-468,75%
same,growth at 10 µM,CCRF-CEM,4%
same,growth at 10 µM,K562,11%
same,growth at 10 µM,A549,21.5%
same,growth at 10 µM,HOP-62,35.5%
same,growth at 10 µM,HOP-92,54%
same,growth at 10 µM,NCI-H522 [5],-11.6%
same,growth at 10 µM,COLO 205,-68%
same,growth at 10 µM,HCT-15,29%
same,growth at 10 µM,HT-29,6%
same,growth at 10 µM,SF-268,40.4%
same,growth at 10 µM,SNB-19,35%
same,growth at 10 µM,SNB-75,-15.4%
same,growth at 10 µM,U-251,13%
same,growth at 10 µM,M14,5%
same,growth at 10 µM,SK-MEL-2,19.9%
same,growth at 10 µM,UACC-257,60%
same,growth at 10 µM,IGROV-1,33.3%
same,growth at 10 µM,OVCAR-8,24.3%
same,growth at 10 µM,SK-OV-3,30%
same,growth at 10 µM,A498,-9.7%
same,growth at 10 µM,CAKI-1 [3],29.9%
same,growth at 10 µM,TK-10,54.7%
same,growth at 10 µM,MDA-MB-231 [4],36%
same,growth at 10 µM,BT-549,48%
same,growth at 100 µM,MOLT-4,31%
same,growth at 100 µM,NCI-H522 [6],19%
same,growth at 100 µM,OVCAR-3,-36%
same,growth at 100 µM,NCI/ADR-RES,-6%
Cc1ccc(NC(=O)c2sc3nc4c(cc3c2N)C(=O)CCC4)cc1C,growth at 0.01 µM,SW-620,99%
same,growth at 0.01 µM,CAKI-1 [1],96%
same,growth at 0.1 µM,UO-31,81%
same,growth at 0.1 µM,MDA-MB-231 [2],95%
same,growth at 0.1 µM,MDA-MB-468,83%
same,growth at 10 µM,CCRF-CEM,-6%
same,growth at 10 µM,K562,5%
same,growth at 10 µM,A549,19.5%
same,growth at 10 µM,HOP-62,23.6%
same,growth at 10 µM,HOP-92,50%
same,growth at 10 µM,NCI-H522 [5],-9.22%
same,growth at 10 µM,COLO 205,-63%
same,growth at 10 µM,HCT-15,27%
same,growth at 10 µM,HT-29,1%
same,growth at 10 µM,SF-268,42.7%
same,growth at 10 µM,SNB-19,31%
same,growth at 10 µM,SNB-75,-10.3%
same,growth at 10 µM,U-251,10%
same,growth at 10 µM,M14,-23%
same,growth at 10 µM,SK-MEL-2,31%
same,growth at 10 µM,UACC-257,54.2%
same,growth at 10 µM,IGROV-1,23.9%
same,growth at 10 µM,OVCAR-8,31%
same,growth at 10 µM,SK-OV-3,4.9%
same,growth at 10 µM,A498,-16%
same,growth at 10 µM,CAKI-1 [3],35.7%
same,growth at 10 µM,TK-10,56%
same,growth at 10 µM,MDA-MB-231 [4],22%
same,growth at 10 µM,BT-549,63%
same,growth at 100 µM,MOLT-4,-6%
same,growth at 100 µM,NCI-H522 [6],-13%
same,growth at 100 µM,OVCAR-3,-23%
same,growth at 100 µM,NCI/ADR-RES,4%
CN1CCc2nc3sc(C(N)=O)c(N)c3c(-c3cccs3)c2C1,growth at 0.01 µM,SW-620,105%
same,growth at 0.01 µM,CAKI-1 [1],95%
same,growth at 0.1 µM,UO-31,102%
same,growth at 0.1 µM,MDA-MB-231 [2],109%
same,growth at 0.1 µM,MDA-MB-468,82%
same,growth at 10 µM,CCRF-CEM,10%
same,growth at 10 µM,K562,30%
same,growth at 10 µM,A549,13%
same,growth at 10 µM,HOP-62,1%
same,growth at 10 µM,HOP-92,-4%
same,growth at 10 µM,NCI-H23,3%
same,growth at 10 µM,NCI-H522 [5],9%
same,growth at 10 µM,COLO 205,-54%
same,growth at 10 µM,HCT-15,10%
same,growth at 10 µM,HT-29,7%
same,growth at 10 µM,SF-268,10%
same,growth at 10 µM,SNB-19,19%
same,growth at 10 µM,SNB-75,-10%
same,growth at 10 µM,U-251,10%
same,growth at 10 µM,M14,11%
same,growth at 10 µM,SK-MEL-2,-28%
same,growth at 10 µM,UACC-257,10%
same,growth at 10 µM,UACC-62,-21%
same,growth at 10 µM,IGROV-1,18%
same,growth at 10 µM,OVCAR-8,7%
same,growth at 10 µM,SK-OV-3,15%
same,growth at 10 µM,A498,-15%
same,growth at 10 µM,CAKI-1 [3],11%
same,growth at 10 µM,TK-10,1%
same,growth at 10 µM,MDA-MB-231 [4],28%
same,growth at 10 µM,BT-549,10%
same,growth at 100 µM,MOLT-4,-4%
same,growth at 100 µM,NCI-H522 [6],-26%
same,growth at 100 µM,OVCAR-3,-8%
